Measured values taken from ChEMBL document CHEMBL2169772, “Discovery of (2S)-1-[4-(2-{6-amino-8-[(6-bromo-1,3-benzodioxol-5-yl)sulfanyl]-9H-purin-9-yl}ethyl)piperidin-1-yl]-2-hydroxypropan-1-one (MPC-3100), a purine-based Hsp90 inhibitor” (J Med Chem, 2012).
Values after ≈ are worked out from the molar mass of the structure shown. Active and inactive are the calls of the source. The calls are words filed in the database; no cut-off is given here.

Tests used:
[1] = Oral bioavailability in Swiss nude mouse at 100 mg/kg administered using captisol and phosphate buffer system formulation by LC-ESI-MS/MS method; settings: in vivo
[2] = AUC in Swiss nude mouse at 2.5 mg/kg, iv by LC-ESI-MS/MS method; format: ADME, organism-based; set-up: dose 2.5 mg/kg, route intravenous; settings: plasma
Method in brief: (§1)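 Intravenous dose in mice, vehicle DMA/PEG300/EtOH/H2O 3/40/12/45. Sampling at 5, 15, 30, 60, 120, 240, 480 and 720 min, three or five animals per time point. Cardiac-puncture EDTA plasma. Acetonitrile protein precipitation with internal standard, then LC-ESI-MS/MS (10–10 000 ng/mL curve). Parameters by noncompartmental fit.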

[3] = Cytotoxicity against human NCI-ADR-RES cells overexpressing P-gp 1 assessed as inhibition of tumor growth incubated for 72 hrs by luminometry; format: functional, cell-based
Method in brief: (§2)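 Cells seeded at 5000 per well in DMEM with 10% serum and left overnight. Compound added from DMSO dilutions (0.4% DMSO final) for 72 h. After 5 min at room temperature, ATPLite two-step lysis and substrate added, 5 min incubation, then luminescence read. Values are the mean of at least two experiments.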

[4] = tested on: NCI-N87; assay: Cytotoxicity against human NCI-N87 cells assessed as inhibition of tumor growth incubated for 72 hrs by luminometry; format: functional, cell-based; settings: NCI-N87, 72 h
Method in brief: as §2

[5] = biological target: T1, Heat shock protein HSP90 (Homo sapiens, UniProt P07900+P08238); assay: Inhibition of human HSP90 in NCI-N87 cells assessed induction of HSP70 incubated for 24 hrs by Western blot method; format: cell-based
Method in brief: (§3)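 Cells exposed to a range of concentrations for 24 h. Lysates analyzed by Western blot with Her2-, Hsp70- and Akt-specific antibodies.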

[6] = Volume of distribution in Swiss nude mouse at 2.5 mg/kg, iv by LC-ESI-MS/MS method; format: ADME, organism-based; set-up: dose 2.5 mg/kg, route intravenous; settings: in vivo
Method in brief: as §1

[7] = Oral bioavailability in Swiss nude mouse at 10 mg/kg by LC-ESI-MS/MS method; format: ADME, organism-based; settings: in vivo
Method in brief: (§4)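 Mice dosed by oral gavage, vehicle DMA/PEG300/EtOH/H2O (3/40/12/45, v/v/v/v). Blood drawn by cardiac puncture into EDTA plasma. Three or five animals per time point. Plasma precipitated with acetonitrile plus internal standard. Quantified by LC-ESI-MS/MS against a 10–10 000 ng/mL standard curve with QC samples. Noncompartmental analysis.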

[8] = tested on: HT-29; assay: Cytotoxicity against human HT-29 cells assessed as inhibition of tumor growth incubated for 72 hrs by luminometry; format: functional, cell-based; settings: HT-29, 72 h
Method in brief: as §2

[9] = biological target: T1, Heat shock protein HSP90; assay: Inhibition of human HSP90 in HCT116 cells assessed as degradation of Her2 incubated for 24 hrs by Western blot method; format: cell-based
Method in brief: as §3

[10] = tested on: DU-145; assay: Cytotoxicity against human DU145 cells assessed as inhibition of tumor growth incubated for 72 hrs by luminometry; format: functional, cell-based; settings: DU-145, 72 h
Method in brief: as §2

[11] = AUC in Swiss nude mouse at 100 mg/kg, po by LC-ESI-MS/MS method; format: ADME, organism-based; set-up: dose 100 mg/kg, route oral; settings: plasma
Method in brief: (§5)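 Single oral gavage in mice, vehicle 40% Captisol in phosphate buffer. EDTA plasma from cardiac puncture. Acetonitrile precipitation with internal standard, then LC-ESI-MS/MS quantitation against a 10–10 000 ng/mL standard curve. Cmax and AUC by noncompartmental analysis.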

[12] = Cmax in Swiss nude mouse at 100 mg/kg, po by LC-ESI-MS/MS method; format: ADME, organism-based; set-up: dose 100 mg/kg, route oral; settings: in vivo
Method in brief: as §5

[13] = tested on: HCT-116; assay: Cytotoxicity against human HCT116 cells assessed as inhibition of tumor growth incubated for 72 hrs by luminometry; format: functional, cell-based; settings: HCT-116, 72 h
Method in brief: as §2

[14] = tested on: LNCaP; assay: Cytotoxicity against human LNCAP cells assessed as inhibition of tumor growth incubated for 72 hrs by luminometry; format: functional, cell-based
Method in brief: as §2

[15] = biological target: T1, Heat shock protein HSP90; assay: Inhibition of human HSP90 in DU145 cells assessed as degradation of Her2 incubated for 24 hrs by Western blot method; format: cell-based
Method in brief: as §3

[16] = tested on: Mus musculus; assay: Inhibition of HSP90 in human NCI-N87 cells xenografted nude mouse liver assessed as induction of HSP70 mRNA expression at 50 to 200 mg/kg, po qd for 22 days; format: functional, organism-based
[17] = biological target: T1, Heat shock protein HSP90; assay: Inhibition of human HSP90 in HCT116 cells expressing Her2 gene assessed as degradation of Her2 after 4 hrs by luciferase reporter gene assay; format: cell-based; settings: hct-116
Method in brief: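 HCT116 cells stably transfected with Her2 kinase domain (aa 641–975) fused to firefly luciferase. Seeded at 10 000 per well in DMEM with 10% serum and left overnight. Compound added from DMSO (0.4% final) for 4 h. Steady-Glo added at room temperature for 5 min, then luminescence read.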

[18] = tested on: Mus musculus; assay: Toxicity in nude mouse xenografted with human NCI-N87 cells assessed as effect on body weight at 50 mg/kg, po qd for 22 days measured twice a week; format: organism-based; set-up: dose 50 mg/kg, route oral; settings: in vivo, 528 h
Method in brief: (§6)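 Female nude mice (Crl:NU-Fox1nu) implanted subcutaneously in the right flank with 5 million NCI-N87 cells. At median tumor volume of roughly >100 mm3, randomized to 5 cohorts of 10. Dosed orally once daily for 22 days with vehicle (40% w/w Captisol) or 50, 75, 125 or 200 mg/kg. Tumor size and body weight measured at least twice weekly.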

[19] = biological target: T1, Heat shock protein HSP90; assay: Inhibition of human HSP90 in NCI-N87 cells assessed as degradation of Her2 incubated for 24 hrs by Western blot method; format: cell-based
Method in brief: as §3

[20] = AUC in Swiss nude mouse at 10 mg/kg, po by LC-ESI-MS/MS method; format: ADME, organism-based; set-up: dose 10 mg/kg, route oral; settings: plasma
Method in brief: as §4

[21] = biological target: T1, Heat shock protein HSP90; assay: Inhibition of human HSP90 in DU145 cells assessed as induction of HSP70 incubated for 24 hrs by Western blot method; format: cell-based; settings: DU-145
Method in brief: as §3

[22] = tested on: Mus musculus; assay: Inhibition of HSP90 in human NCI-N87 cells xenografted nude mouse tumor assessed as induction of HSP70 mRNA expression at 50 to 200 mg/kg, po qd for 22 days; format: functional, organism-based
[23] = Solubility of compound in phosphate buffer at pH 7.4; format: physicochemical
[24] = tested on: NCI-N87; assay: Antitumor activity against human NCI-N87 cells xenografted in nude mouse assessed as tumor regression at 125 mg/kg, po qd for 22 days measured twice a week; settings: 528 h
[25] = tested on: NCI-N87; assay: Antitumor activity against human NCI-N87 cells xenografted in nude mouse assessed as tumor growth inhibition at 50 mg/kg, po qd for 22 days measured twice a week; format: functional; settings: NCI-N87, 528 h, read-out: TGI
Method in brief: as §6

[26] = biological target: T1, Heat shock protein HSP90; assay: Inhibition of human HSP90 in HCT116 cells assessed as degradation of Akt incubated for 24 hrs by Western blot method; format: cell-based
Method in brief: as §3

[27] = tested on: Mus musculus; assay: Toxicity in nude mouse xenografted with human NCI-N87 cells assessed as effect on body weight at 75 mg/kg, po qd for 22 days measured twice a week; format: organism-based; set-up: dose 75 mg/kg, route oral; settings: in vivo, 528 h
Method in brief: as §6

[28] = Cmax in Swiss nude mouse at 10 mg/kg, po by LC-ESI-MS/MS method; format: ADME, organism-based; set-up: dose 10 mg/kg, route oral; settings: in vivo
Method in brief: as §4

[29] = tested on: NCI-N87; assay: Antitumor activity against human NCI-N87 cells xenografted in nude mouse assessed as tumor regression at 200 mg/kg, po qd for 22 days measured twice a week; settings: 528 h

bioavailability [1]: > 50%
AUC [2]: 2110 ng·h/mL
inhibition [5]: Dose-dependent effect
Vd [6]: 2.44 L/kg
bioavailability [7]: 38%
inhibition ([9]; HCT-116): Dose-dependent effect
IC50 ([9]; hct-116): 100 nM
AUC [11]: 81800 ng·h/mL
Cmax [12]: 13100 ng/mL
inhibition ([15]; DU-145): Dose-dependent effect
IC50 ([15]; du-145): 100 nM
IC50 [17]: 60 nM
IC50 [19]: 100 nM
inhibition [19]: Dose-dependent effect
AUC [20]: 3210 ng·h/mL
inhibition [21]: Dose-dependent effect
solubility [23]: 20 µM (≈ 11 µg/mL)
inhibition ([26]; HCT-116): Dose-dependent effect
IC50 ([26]; hct-116): 100 nM
Cmax [28]: 2800 ng/mL
Compound: C[C@H](O)C(=O)N1CCC(CCn2c(Sc3cc4c(cc3Br)OCO4)nc3c(N)ncnc32)CC1
IC50 [3]: 4300 nM
IC50 [4]: 200 nM
IC50 [8]: 420 nM
IC50 [10]: 530 nM
IC50 [13]: 540 nM
IC50 [14]: 510 nM
inhibition [16]: Active
Activity [18]: Non-toxic
inhibition [22]: Active
tumor regression at 125 mg/kg [24]: 10%
inhibition in vivo at 50 mg/kg [25]: 37%
Activity [27]: Non-toxic
tumor regression at 200 mg/kg [29]: 48%
